The pIC50 is the IC50 on a negative log10 scale, so that one unit is a factor of ten. A high value points to a low IC50.

This is an account of results in ChEMBL document CHEMBL1949538, “Hybrids of privileged structures benzothiazoles and pyrrolo[2,1-c] [1,4]benzodiazepin-5-one, and diversity-oriented synthesis of benzothiazoles” (Eur J Med Chem, 2012).

pIC50: −log10 of the molar value.

Common to all, as to type: functional, cell-based
For one experiment, the system named is A549. The experiment in a line: Cytotoxicity against human A549 cells after 2 days by MTT assay. Conditions: A549, 48 h. The method, boiled down: (§1)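 Leukemia lines (HL-60, THP-1, U-937, Jurkat) grown in RPMI-1640, A-549 in DMEM, both with 10% heat-inactivated FCS at 37 °C, 5% CO2. Cells seeded at 2 × 10⁴/well, dosed after 24 h and read 2 days later. MTT (5 mg/mL stock) added for 4 h at 37 °C, formazan dissolved in DMSO, read at 570 nm. Five replicates; IC50 from linear regression.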

The test system of a further experiment is THP-1. Put plainly: Cytotoxicity against human THP1 cells after 2 days by MTT assay. Conditions: THP-1, 48 h. The method, boiled down:
as §1
(Tetrazolium dyes change colour on reduction, which living cells bring about.)

In another experiment the test system is HL-60. The experiment in a line: Cytotoxicity against human HL60 cells after 2 days by MTT assay. Conditions: HL-60, 48 h. The gist of the method:
as §1

Another experiment concerns Jurkat. Put plainly: Cytotoxicity against human Jurkat cells after 2 days by MTT assay. Conditions: 48 h. The gist of the method:
as §1

Another experiment has as its system U-937. Put plainly: Cytotoxicity against human U937 cells after 2 days by MTT assay. As to conditions: U-937, 48 h. The method, boiled down: as §1

Turning to `Cc1ccc(-c2nc3ccccc3s2)cc1N`, the pIC50 in the experiment with A549, with THP-1, with HL-60, in the experiment on Jurkat and with U-937 was under 4.30 each time.
With `COc1ccc2nc(-c3ccc(C)c(N)c3)sc2c1`, the negative logarithm of the IC50 (pIC50) with A549, with THP-1, in the experiment with HL-60, in the experiment on Jurkat and with U-937 was under 4.30 in each case.
Take `O=C1c2ccc(-c3nc4ccccc4s3)cc2N=C[C@@H]2CCCN12`: the pIC50 was 5.51 in the experiment on THP-1, 5.14 in the experiment with HL-60, 5.03 in the experiment on Jurkat and 5.27 in the experiment on U-937.
Consider `CC1(C)O[C@H]2O[C@H]([C@H]3COC(C)(C)O3)[C@H](OCc3ccc(-c4nc5ccc(F)cc5s4)cc3)[C@H]2O1`, for which the negative logarithm of the IC50 (pIC50) in the experiment on A549, with THP-1, in the experiment with HL-60, in the experiment on Jurkat and in the experiment on U-937 was under 4.30 in each case.
In the case of `COc1cc2nc(-c3cccc(N)c3C)sc2c(OC)c1OC`, the pIC50 in the experiment on A549 was 5.34; in the experiment on THP-1, 5.45; in the experiment on HL-60, 5.25; in the experiment on Jurkat it was 5.01.
In the case of `Cc1ccc(-c2nc3ccc(F)cc3s2)cc1N`, the pIC50 with A549, in the experiment on THP-1, in the experiment with HL-60, in the experiment with Jurkat and with U-937 was under 4.30 throughout.
On to `COc1ccc2nc(-c3ccc(NC(=O)C4CC4)cc3)sc2c1`, for which the pIC50 in the experiment on A549, with THP-1, in the experiment with HL-60, with Jurkat and in the experiment on U-937 was under 4.30 each time.
`O=C1c2ccc(-c3nc4ccc(F)cc4s3)cc2N=C[C@@H]2CCCN12`: the pIC50 is 6.31 in the experiment on THP-1, 5.38 with HL-60, 5.18 in the experiment on Jurkat and 5.46 in the experiment with U-937.
Turning to `COc1ccc2nc(-c3ccc(N)cc3)sc2c1`, the pIC50 in the experiment with A549, in the experiment with THP-1, with HL-60, in the experiment on Jurkat and with U-937 was under 4.30 in each case.
Turning to `COc1ccc2nc(-c3ccc(N=C(NC4CCCCC4)NC4CCCCC4)cc3)sc2c1`, the pIC50 was 5.49 in the experiment with A549, 5.51 in the experiment on THP-1, 5.15 in the experiment on HL-60 and 5.65 in the experiment with Jurkat.
Consider `COc1ccc2nc(-c3ccc(NC(=O)NCc4ccccc4)cc3)sc2c1`, for which the pIC50 in the experiment on A549, in the experiment with THP-1, in the experiment with HL-60, in the experiment with Jurkat and in the experiment with U-937 was under 4.30 each time.
For `COc1cc([C@@H]2c3cc4c(cc3[C@@H](O[C@@H]3O[C@@H]5CO[C@@H](C)O[C@H]5[C@H](O)[C@H]3O)[C@H]3COC(=O)[C@H]23)OCO4)cc(OC)c1O` [ETOPOSIDE], the figures for the pIC50 with Jurkat and in the experiment on U-937 were 5.27 and 4.75, respectively.
As to `CC1(C)O[C@H]2O[C@H]([C@H](O)CO)[C@H](OCc3ccc(-c4nc5ccc(F)cc5s4)cc3)[C@H]2O1`, the pIC50 with A549 is 5.30; with THP-1, 5.52; in the experiment with HL-60, 4.65; with Jurkat it was 5.49.
With `CC[C@@]1(O)C(=O)OCc2c1cc1n(c2=O)Cc2cc3ccccc3nc2-1` [CAMPTOTHECIN], the negative-log IC50 (pIC50) was 8.10 in the experiment with A549; 7.15 in the experiment on THP-1; 6.22 in the experiment on HL-60; 7.59 in the experiment on Jurkat; 5.70 in the experiment with U-937.
For `COc1ccc2nc(-c3ccc4c(c3)N=C[C@@H]3CCCN3C4=O)sc2c1`, the pIC50 with THP-1 is 5.67; in the experiment with HL-60 it was 5.19; in the experiment on Jurkat it was 4.95; in the experiment on U-937, 5.22.
